Experiments:
[1] = target: T1, GABA-A receptor; alpha-3/beta-3/gamma-2 (Homo sapiens, UniProt P18507+P28472+P34903); test: Displacement of [3H]-Ro- 15-1788 binding from human recombinant Gamma-aminobutyric acid A receptor alpha-3-beta-3-gamma-2 expressed in mouse fibroblast L(tk-) cells (30 min at 24 degrees C, pH 7.4); format: cell-based
T1 sequence (P18507 whole entry): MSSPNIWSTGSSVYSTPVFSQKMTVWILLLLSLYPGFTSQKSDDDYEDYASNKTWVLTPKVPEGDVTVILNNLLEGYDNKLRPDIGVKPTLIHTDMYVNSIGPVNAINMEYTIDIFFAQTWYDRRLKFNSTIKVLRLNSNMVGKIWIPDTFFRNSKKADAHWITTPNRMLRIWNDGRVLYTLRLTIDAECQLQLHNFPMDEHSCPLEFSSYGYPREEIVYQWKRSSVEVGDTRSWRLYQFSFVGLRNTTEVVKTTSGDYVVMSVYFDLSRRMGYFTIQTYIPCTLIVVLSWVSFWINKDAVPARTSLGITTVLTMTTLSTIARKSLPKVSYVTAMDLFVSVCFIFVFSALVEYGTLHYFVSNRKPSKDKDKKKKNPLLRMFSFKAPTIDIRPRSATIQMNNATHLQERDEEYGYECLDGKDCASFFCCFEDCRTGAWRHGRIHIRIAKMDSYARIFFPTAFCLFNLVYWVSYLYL
T1 sequence (P28472 whole entry): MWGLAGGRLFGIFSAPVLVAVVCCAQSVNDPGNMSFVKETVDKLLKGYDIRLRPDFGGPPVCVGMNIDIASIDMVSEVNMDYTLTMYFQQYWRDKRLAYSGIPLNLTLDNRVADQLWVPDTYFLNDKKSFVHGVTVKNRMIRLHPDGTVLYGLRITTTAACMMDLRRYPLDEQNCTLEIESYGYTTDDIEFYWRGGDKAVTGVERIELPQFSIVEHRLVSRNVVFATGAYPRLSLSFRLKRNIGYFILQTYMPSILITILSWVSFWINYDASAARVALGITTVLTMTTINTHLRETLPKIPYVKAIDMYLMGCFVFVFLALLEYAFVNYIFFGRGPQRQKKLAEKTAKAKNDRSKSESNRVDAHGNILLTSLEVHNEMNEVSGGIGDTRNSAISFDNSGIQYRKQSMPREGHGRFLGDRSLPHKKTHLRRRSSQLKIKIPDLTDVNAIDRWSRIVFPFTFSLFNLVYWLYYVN
T1 sequence (P34903 whole entry): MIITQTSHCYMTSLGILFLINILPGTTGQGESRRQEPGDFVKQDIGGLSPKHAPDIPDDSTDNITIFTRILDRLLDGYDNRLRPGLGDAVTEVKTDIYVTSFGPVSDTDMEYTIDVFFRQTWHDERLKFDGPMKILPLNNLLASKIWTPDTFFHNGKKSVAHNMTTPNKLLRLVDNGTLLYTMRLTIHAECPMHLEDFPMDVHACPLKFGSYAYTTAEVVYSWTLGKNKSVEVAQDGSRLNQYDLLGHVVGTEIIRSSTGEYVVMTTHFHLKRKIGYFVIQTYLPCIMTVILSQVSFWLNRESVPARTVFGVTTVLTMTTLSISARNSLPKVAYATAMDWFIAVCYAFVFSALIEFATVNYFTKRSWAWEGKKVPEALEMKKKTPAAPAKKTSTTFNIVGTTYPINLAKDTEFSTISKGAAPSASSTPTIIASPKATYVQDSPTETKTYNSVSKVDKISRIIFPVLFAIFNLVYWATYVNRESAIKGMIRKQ
Procedure, shortened: (§1)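 Membranes from L(tk-) cells stably expressing human α1, α3 or α5 β3γ2 in 50 mM Tris pH 7.4. [3H]Ro15-1788 at 1.8 nM final, 30 min at 24 °C. Nonspecific binding set with 10 µM flunitrazepam, total binding in 0.1% DMSO. Filtration, scintillation counting. Ki is mean ± SEM of ≥3 independent determinations.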

[2] = target: T2, GABA-A receptor; alpha-3/beta-3/gamma-2 (Homo sapiens) (UniProt P18507+P28472+P34903); test: Efficacy at GABAA alpha-3-beta-3-gamma-2 receptor expressed in mouse fibroblast L(tk-) cells measured at 300 nM derived from at least three plates/day screened over a minimum of 2 days; format: functional, cell-based
Procedure, shortened: (§2)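 FRET membrane-potential (VIPR) assay in L(tk-) cells with receptor expression induced 24 h by 1 µM dexamethasone. Dye-loaded 30 min in low-Cl- HEPES buffer pH 7.4: 4 µM CC2-DMPE, 1 µM DiSBAC2(3), 0.5 mM tartrazine. Basal read 8 s, compound at 300 nM, half-maximal GABA 22 s later, 1 Hz reads. Background-subtracted 460/580 nm ratio, normalized to DMCM as -100%.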

[3] = target: T3, GABA-A receptor; alpha-5/beta-3/gamma-2 (Homo sapiens, UniProt P18507+P28472+P31644); test: Displacement of [3H]-Ro- 15-1788 binding from human recombinant Gamma-aminobutyric acid A receptor alpha-5-beta-3-gamma-2 expressed in mouse fibroblast L(tk-) cells (30 min at 24 degrees C, pH 7.4); format: cell-based; procedure, shortened: as §1
T3 sequence (P18507 whole entry): T1 sequence (P18507 whole entry)
T3 sequence (P28472 whole entry): T1 sequence (P28472 whole entry)
T3 sequence (P31644 whole entry): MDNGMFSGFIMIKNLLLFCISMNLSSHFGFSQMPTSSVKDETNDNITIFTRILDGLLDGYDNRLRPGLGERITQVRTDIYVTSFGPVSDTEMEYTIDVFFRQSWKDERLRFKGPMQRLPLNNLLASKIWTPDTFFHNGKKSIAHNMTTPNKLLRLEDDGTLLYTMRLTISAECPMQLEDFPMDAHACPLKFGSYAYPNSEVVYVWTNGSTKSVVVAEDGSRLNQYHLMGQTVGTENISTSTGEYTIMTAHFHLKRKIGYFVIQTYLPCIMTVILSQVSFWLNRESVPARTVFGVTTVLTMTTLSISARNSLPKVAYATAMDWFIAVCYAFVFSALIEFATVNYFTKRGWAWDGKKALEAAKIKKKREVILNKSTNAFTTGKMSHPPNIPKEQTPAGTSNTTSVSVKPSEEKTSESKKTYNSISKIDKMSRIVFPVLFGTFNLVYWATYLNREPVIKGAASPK

[4] = target: T4, GABA-A receptor; alpha-5/beta-3/gamma-2 (Homo sapiens) (UniProt P18507+P28472+P31644); test: Efficacy at GABAA alpha-5-beta-3-gamma-2 receptor expressed in mouse fibroblast L(tk-) cells measured at 300 nM derived from at least three plates/day screened over a minimum of 2 days; format: functional, cell-based; procedure, shortened: as §2
[5] = target: T5, GABA-A receptor; alpha-1/beta-3/gamma-2 (Homo sapiens, UniProt P14867+P18507+P28472); test: Displacement of [3H]-Ro- 15-1788 binding from human recombinant Gamma-aminobutyric acid A receptor alpha-1-beta-3-gamma-2 expressed in mouse fibroblast L(tk-) cells (30 min at 24 degrees C, pH 7.4); format: cell-based; procedure, shortened: as §1
T5 sequence (P14867 whole entry): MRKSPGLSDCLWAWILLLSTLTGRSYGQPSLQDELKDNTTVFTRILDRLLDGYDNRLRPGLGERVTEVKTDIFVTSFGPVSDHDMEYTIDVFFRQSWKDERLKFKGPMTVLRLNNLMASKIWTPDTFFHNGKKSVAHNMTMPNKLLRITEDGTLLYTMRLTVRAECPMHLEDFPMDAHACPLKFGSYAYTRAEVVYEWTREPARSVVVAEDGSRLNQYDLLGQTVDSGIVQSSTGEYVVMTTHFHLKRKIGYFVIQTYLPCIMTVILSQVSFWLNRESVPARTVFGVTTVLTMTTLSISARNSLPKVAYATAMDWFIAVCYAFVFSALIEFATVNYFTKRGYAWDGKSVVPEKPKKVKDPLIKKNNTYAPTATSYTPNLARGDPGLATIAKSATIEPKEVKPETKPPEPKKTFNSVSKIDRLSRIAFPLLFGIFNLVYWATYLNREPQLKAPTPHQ
T5 sequence (P18507 whole entry): T1 sequence (P18507 whole entry)
T5 sequence (P28472 whole entry): T1 sequence (P28472 whole entry)

[6] = target: T4, GABA-A receptor; alpha-5/beta-3/gamma-2 (Homo sapiens); test: Efficacy for GABA-A alpha-5-beta-3-gamma-2 receptor expressed in mouse fibroblast L(tk-) cells at 300 nM derived from at least three plates/day screened over a minimum of 2 days; format: functional, cell-based; procedure, shortened: as §2
[7] = target: T2, GABA-A receptor; alpha-3/beta-3/gamma-2 (Homo sapiens); test: Efficacy for GABA-A alpha-3-beta-3-gamma-2 receptor expressed in mouse fibroblast L(tk-) cells at 300 nM derived from at least three plates/day screened over a minimum of 2 days; format: functional, cell-based; procedure, shortened: as §2

Ki [1] [µM] | Efficacy [2] | Ki [3] [µM] | Efficacy [4] | Ki [5] [µM] | Efficacy [6] | Efficacy [7] | Structure (SMILES)
0.302 | 32 | 0.063 | – | – | – | – | Brc1cccc(-c2cnnc(OCc3ccccc3)c2)c1
0.029 | -7 | 0.011 | -48 | – | – | – | COC(=O)c1cccc(-c2cnnc(-c3ccccc3)c2)c1
0.081 | 49 | 0.056 | 45 | 0.027 | – | – | N#Cc1ccc(-c2cnnc(-c3ccccc3)c2)cc1
0.0079 | -17 | 0.0034 | -31 | – | – | – | N#Cc1cccc(-c2cnnc(-c3ccccc3F)c2)c1
0.113 | 3 | 0.027 | -26 | 0.049 | – | – | CNc1cc(-c2cccc(Br)c2)cnn1
> 0.666 | – | > 0.666 | – | > 0.666 | – | – | N#Cc1cccc(-c2cc(-c3ccccc3)cnn2)c1
0.205 | 42 | 0.054 | -18 | – | – | – | COc1cc(-c2cccc(Br)c2)cnn1
0.0072 | 3.6 | 0.004 | 0 | – | – | – | N#Cc1cccc(-c2cnnc(-c3cccc(F)c3)c2)c1
0.12 | -49 | 0.051 | -62 | 0.055 | – | – | CN(C)c1cc(-c2cccc(Br)c2)cnn1
0.0104 | 43 | 0.0088 | -5 | 0.0085 | – | – | Cn1ncnc1COc1cccc(-c2cnnc(-c3ccccc3)c2)c1
0.079 | 8 | 0.033 | -29 | – | – | – | CCNc1cc(-c2cccc(C#N)c2)cnn1
0.023 | – | 0.017 | -57 | – | – | – | N#Cc1cccc(-c2cnnc(-c3ccc(F)cc3F)c2)c1
0.064 | – | 0.012 | – | 0.154 | 27 | – | COC(=O)c1c(-c2ccccc2)cnnc1-c1ccccc1
0.022 | 25 | 0.0072 | 14 | 0.0073 | – | – | CC(C)Nc1cc(-c2cccc(Br)c2)cnn1
0.026 | – | 0.014 | – | – | – | – | N#Cc1cccc(-c2cnnc(-c3ccc(F)cc3)c2)c1
0.0073 | 2 | 0.0038 | -12 | 0.0035 | – | – | CCNc1cc(-c2cccc(Br)c2)cnn1
0.045 | -44 | 0.012 | -39 | 0.088 | – | – | COC(=O)c1sccc1-c1cnnc(-c2ccccc2)c1
0.041 | 13 | 0.012 | -31 | – | – | – | c1ccc(-c2cc(-c3cccc(-n4cnnc4)c3)cnn2)cc1
0.06 | 28 | 0.036 | 12 | 0.026 | – | – | CC(C)Oc1cc(-c2cccc(Br)c2)cnn1
0.015 | 59 | 0.0061 | 17 | – | – | – | N#Cc1cccc(-c2cnnc(NCc3ccccc3)c2)c1
0.051 | 66 | 0.019 | 14 | – | – | – | Brc1cccc(-c2cnnc(NCc3ccccc3)c2)c1
0.041 | 32 | 0.013 | – | – | -15 | – | N#Cc1cccc(-c2cnnc(-c3ccc(F)c(F)c3)c2)c1
0.027 | 22 | 0.0084 | 18 | 0.012 | – | – | CC(C)Oc1cccc(-c2cnnc(-c3ccccc3)c2)c1
0.06 | 60 | 0.017 | – | – | – | – | N#Cc1cccc(-c2cnnc(OCc3ccccc3)c2)c1
0.44 | – | 0.323 | – | – | – | – | N#Cc1ccccc1-c1cnnc(-c2ccccc2)c1
0.0031 | -49 | 0.0016 | -62 | 0.0013 | – | – | c1ccc(-c2cc(-c3ccnc(-c4ccncc4)n3)cnn2)cc1
0.015 | – | 0.0079 | -2 | 0.0075 | – | -2 | Brc1cccc(-c2cnnc(-c3ccccc3)c2)c1
0.019 | 39 | 0.0057 | 4 | 0.0086 | – | – | CCOc1cc(-c2cccc(Br)c2)cnn1
0.072 | 19 | 0.036 | -9 | – | – | – | CCOc1cc(-c2cccc(C#N)c2)cnn1
0.045 | -20 | 0.029 | -14 | 0.036 | – | – | c1ccc(-c2cnnc(-c3ccccc3)c2)cc1
